# Laboratory results taken from ChEMBL document CHEMBL1124442, “Potential antitumor agents. 58. Synthesis and structure-activity relationships of substituted xanthenone-4-acetic acids active against the colon 38 tumor in vivo” (1989).
# Active and inactive are the calls of the source.
# Key:
# [1] = Activity against colon adenocarcinoma C38 tumor in mice, after intraperitoneal administration at optimal dose; type: functional, Mus musculus
# Procedure, shortened: (§1)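 Colon 38 fragments implanted subcutaneously and grown to 4–8 mm diameter. Single intraperitoneal dose of the sodium salt in 0.2 mL water, escalated at 1.5-fold intervals up to 750 mg/kg or the toxic limit, with at least three mice per dose. Optimal dose is the highest dose with no acute deaths within 24 h. Tumors excised at 24 h, fixed in formalin and stained with H&E. Sections scored against controls: + = 50–90% hemorrhagic necrosis, ++ = >90%.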
# P388 [2] = assay: Inhibition of 10e6 P388 leukemic cells in mice, intraperitoneal administration; type: functional, Mus musculus
# Procedure, shortened: (§2)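 10⁶ P388 leukemia cells injected intraperitoneally. Drug given intraperitoneally as the sodium salt in 0.2 mL water on days 1, 5 and 9; optimal dose is in mg/kg per day. ILS is the mean percent increase in lifespan over untreated tumor-bearing controls, with ≥20% considered significant. NA means no activity at any dose up to toxic levels.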
# [3] = Inhibition of colon adenocarcinoma C38 tumor growth in mice, intraperitoneal administration; type: functional, Mus musculus; procedure, shortened: as §1
# P388 [4] = assay: The average percentage increase in the lifespan of P388 leukemic mice, when compound was administered intraperitoneally; NA is Not Active.; type: functional, cell-based; settings: Mus musculus; procedure, shortened: as §2
# [5] = Activity against colon adenocarcinoma C38 tumor in mice, after intraperitoneal administration at optimal dose.; type: functional, Mus musculus; procedure, shortened: as §1
# P388 [6] = assay: The average percentage increase in the lifespan of P388 leukemic mice, when compound was administered intraperitoneally; type: functional, Mus musculus
# Procedure, shortened: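 Mice received 10⁶ P388 leukemia cells ip. Drug was given ip as the sodium salt in 0.2 mL water on days 1, 5 and 9, with doses in mg/kg/day up to toxic levels. ILS is the average percentage increase in lifespan over untreated tumor-bearing controls, and values of ≥20% were taken as significant.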
# [7] = Ability of compound (45 mg/kg, q7dx2) to inhibit growth of Sc colon 38 tumor cells in mice; type: functional, Mus musculus
# Procedure, shortened: (§3)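 Mice carrying palpable subcutaneous colon 38 tumors, randomized in groups of five. Drug given intraperitoneally in aqueous solution, either as a single dose or as two equal doses 7 days apart. Major and minor tumor axes measured twice weekly from the start of treatment. Volume taken as 0.52x²y. Growth delay in days is relative to untreated controls.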
# [8] = Activity against colon adenocarcinoma C38 tumor in mice, after intraperitoneal administration at optimal dose and value ranges from 50 -90 %; type: functional, Mus musculus; procedure, shortened: as §1
# P388 [9] = assay: The average percentage increase in the lifespan of P388 leukemic mice, when compound was administered intraperitoneally; NA means not active; type: functional, cell-based; settings: Mus musculus; procedure, shortened: as §2
# [10] = Ability of compound (220 mg/kg, q7dx2) to inhibit growth of Sc colon 38 tumor cells in mice; type: functional, Mus musculus; procedure, shortened: as §3
# P388 [11] = assay: The average percentage increase in the lifespan of P388 leukemic mice, when compound was administered intraperitoneally; NA means not active.; type: functional, cell-based; settings: Mus musculus; procedure, shortened: as §2
# P388 [12] = assay: The average percentage increase in the lifespan of P388 leukemic mice, when compound was administered intraperitoneally; NA is Not active; type: functional, cell-based; settings: Mus musculus; procedure, shortened: as §2
# [13] = Ability of compound (100 mg/kg, single dose) to inhibit growth of Sc colon 38 tumor cells in mice; type: functional, Mus musculus; procedure, shortened: as §3
# P388 [14] = assay: Optimal dose that inhibits growth of 10e6 P388 leukemic cells in mice, after intraperitoneal administration of the compound; type: functional, Mus musculus; procedure, shortened: as §2
# [15] = Ability of compound (330 mg/kg, single dose) to inhibit growth of Sc colon 38 tumor cells in mice; type: functional, Mus musculus; procedure, shortened: as §3
# [16] = Ability of compound (65 mg/kg, q4dx3) to inhibit growth of Sc colon 38 tumor cells in mice; type: functional, Mus musculus
# Procedure, shortened: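 Subcutaneously implanted colon 38 fragments were grown to 4–8 mm diameter. Mice with palpable tumors were randomized in groups of five and dosed ip with drug in aqueous solution; q4d×3 means three equal doses 4 days apart. Major and minor tumor axes were measured twice weekly from the start of treatment. Volume was calculated as 0.52x²y, and growth delay in days was derived against untreated controls.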
smiles,measurement,setting,value
COc1ccc2c(=O)c3ccccc3oc2c1CC(=O)O,Activity,[1],<50%
same,Optimal dose,P388 [2],220 mg/kg
same,Optimal dose,[3],220 mg/kg
same,ILS,P388 [4],No activity
O=C(O)Cc1c(Cl)ccc2c(=O)c3ccccc3oc12,Optimal dose,P388 [2],150 mg/kg
same,Optimal dose,[3],500 mg/kg
same,ILS,P388 [4],No activity
same,Activity,[5],>90%
Cc1cccc2c(=O)c3cccc(CC(=O)O)c3oc12,Activity,[1],>90%
same,Optimal dose,P388 [2],30 mg/kg
same,Optimal dose,[3],45 mg/kg
same,ILS,P388 [6],27%
same,Growth delay,[7],13 days
O=C(O)Cc1cccc2c(=O)c3ccc(O)cc3oc12,Optimal dose,P388 [2],225 mg/kg
same,Optimal dose,[3],750 mg/kg
same,Activity,[8],50%
same,ILS,P388 [4],No activity
O=C(O)Cc1cccc2c(=O)c3ccccc3oc12,Activity,[1],>90%
same,Optimal dose,P388 [2],150 mg/kg
same,ILS,P388 [9],inactive
same,Growth delay,[10],11 days
same,Optimal dose,[3],220 mg/kg
Cc1cccc2oc3c(CC(=O)O)cccc3c(=O)c12,Activity,[1],<50%
same,Optimal dose,P388 [2],150 mg/kg
same,Optimal dose,[3],330 mg/kg
same,ILS,P388 [4],No activity
O=C(O)Cc1ccc(O)c2c(=O)c3ccccc3oc12,Activity,[1],<50%
same,Optimal dose,[3],750 mg/kg
O=C(O)Cc1cccc2c(=O)c3c(Cl)cccc3oc12,Optimal dose,P388 [2],330 mg/kg
same,Optimal dose,[3],750 mg/kg
same,Activity,[8],50%
same,ILS,P388 [4],No activity
O=C(O)Cc1cccc2c(=O)c3cccc(O)c3oc12,Activity,[1],<50%
same,ILS,P388 [11],No activity
same,Optimal dose,P388 [2],150 mg/kg
same,Optimal dose,[3],750 mg/kg
COc1cccc2oc3c(CC(=O)O)cccc3c(=O)c12,Activity,[1],<50%
same,Optimal dose,P388 [2],330 mg/kg
same,Optimal dose,[3],750 mg/kg
same,ILS,P388 [4],No activity
O=C(O)Cc1cc(Cl)cc2c(=O)c3ccccc3oc12,Optimal dose,P388 [2],150 mg/kg
same,Optimal dose,[3],330 mg/kg
same,Activity,[8],50%
same,ILS,P388 [4],No activity
Cc1ccc2c(=O)c3ccccc3oc2c1CC(=O)O,Optimal dose,P388 [2],100 mg/kg
same,Optimal dose,[3],150 mg/kg
same,Activity,[8],50%
same,ILS,P388 [6],26%
O=C(O)Cc1ccc2c(=O)c3ccccc3oc2c1,Activity,[1],<50%
same,Optimal dose,P388 [2],225 mg/kg
same,Optimal dose,[3],500 mg/kg
same,ILS,P388 [4],No activity
O=C(O)Cc1cccc2c(=O)c3cc([N+](=O)[O-])ccc3oc12,Activity,[1],<50%
same,Optimal dose,P388 [2],225 mg/kg
same,Optimal dose,[3],500 mg/kg
same,ILS,P388 [12],inactive
COc1ccc2c(=O)c3cccc(CC(=O)O)c3oc2c1,Growth delay,[13],0 days
same,Optimal dose,P388 [2],65 mg/kg
same,Optimal dose,[3],150 mg/kg
same,Activity,[8],50%
same,ILS,P388 [6],28%
COc1ccc(CC(=O)O)c2oc3ccccc3c(=O)c12,Activity,[1],<50%
same,Optimal dose,[3],500 mg/kg
COc1cccc2c(=O)c3cccc(CC(=O)O)c3oc12,Optimal dose,P388 [2],150 mg/kg
same,Optimal dose,[3],150 mg/kg
same,Activity,[8],50%
same,ILS,P388 [6],42%
COc1ccc2oc3c(CC(=O)O)cccc3c(=O)c2c1,Optimal dose,P388 [2],150 mg/kg
same,Optimal dose,[3],500 mg/kg
same,Activity,[8],50%
same,ILS,P388 [4],No activity
O=C(O)Cc1cccc2c(=O)c3cc(O)ccc3oc12,Activity,[1],<50%
same,Optimal dose,[3],750 mg/kg
Cc1cc(CC(=O)O)c2oc3ccccc3c(=O)c2c1,Optimal dose,P388 [2],330 mg/kg
same,Optimal dose,[3],500 mg/kg
same,Activity,[8],50%
same,ILS,P388 [4],No activity
O=C(O)Cc1cccc2oc3ccccc3c(=O)c12,Activity,[1],<50%
same,Optimal dose,P388 [2],500 mg/kg
same,Optimal dose,[3],500 mg/kg
same,ILS,P388 [4],No activity
O=C(O)Cc1cc(O)cc2c(=O)c3ccccc3oc12,Activity,[1],<50%
same,Optimal dose,[3],750 mg/kg
Cc1ccc2c(=O)c3cccc(CC(=O)O)c3oc2c1,Optimal dose,P388 [2],100 mg/kg
same,Optimal dose,[3],220 mg/kg
same,Activity,[8],50%
same,ILS,P388 [6],24%
O=C(O)Cc1cccc2c(=O)c3cc(Cl)ccc3oc12,Optimal dose,P388 [2],150 mg/kg
same,Optimal dose,[3],500 mg/kg
same,Activity,[8],50%
same,ILS,P388 [4],No activity
Cc1ccc(CC(=O)O)c2oc3ccccc3c(=O)c12,Optimal dose,[3],150 mg/kg
same,Activity,[8],50%
same,ILS,P388 [4],No activity
same,Optimal dose,P388 [14],100 mg/kg
O=C(O)Cc1cccc2c(=O)cc(-c3ccccc3)oc12 [MITOFLAXONE],Activity,[1],>90%
same,Optimal dose,P388 [2],150 mg/kg
same,Optimal dose,[3],330 mg/kg
same,ILS,P388 [4],No activity
same,Growth delay,[15],17 days
Cc1ccc2oc3c(CC(=O)O)cccc3c(=O)c2c1,Optimal dose,P388 [2],500 mg/kg
same,Optimal dose,[3],500 mg/kg
same,Activity,[8],50%
same,ILS,P388 [4],No activity
O=c1[nH]cc(F)c(=O)[nH]1 [FLUOROURACIL],Growth delay,[16],12.5 days
O=C(O)Cc1cccc2c(=O)c3ccc(Cl)cc3oc12,Optimal dose,P388 [2],65 mg/kg
same,Optimal dose,[3],150 mg/kg
same,Activity,[8],50%
same,ILS,P388 [4],No activity
O=C(O)Cc1c(O)ccc2c(=O)c3ccccc3oc12,Activity,[1],<50%
same,Optimal dose,P388 [2],500 mg/kg
same,Optimal dose,[3],500 mg/kg
same,ILS,P388 [4],No activity
O=C(O)Cc1ccc(Cl)c2c(=O)c3ccccc3oc12,Activity,[1],>90%
same,Optimal dose,P388 [2],220 mg/kg
same,Optimal dose,[3],330 mg/kg
same,ILS,P388 [4],No activity
O=C(O)Cc1cccc2c(=O)c3cccc(Cl)c3oc12,Growth delay,[13],5.2 days
same,Activity,[1],>90%
same,Optimal dose,P388 [2],65 mg/kg
same,Optimal dose,[3],150 mg/kg
same,ILS,P388 [6],34%
O=C(O)Cc1cccc2c(=O)c3cccc([N+](=O)[O-])c3oc12,Optimal dose,P388 [2],150 mg/kg
same,Optimal dose,[3],220 mg/kg
same,ILS,P388 [12],inactive
COc1cc(CC(=O)O)c2oc3ccccc3c(=O)c2c1,Optimal dose,P388 [2],225 mg/kg
same,Optimal dose,[3],750 mg/kg
same,Activity,[8],50%
same,ILS,P388 [4],No activity
